Assay results: ChEMBL document CHEMBL4359917, “Design, synthesis, and biological evaluation of novel benzodiazepine derivatives as anticancer agents through inhibition of tubulin polymerization in vitro and in vivo” (Eur J Med Chem, 2019)

Tests used:
[1] = system: A549; experiment: Antitumour activity against human A549 cells xenografted in BALB/c nude mouse assessed as tumour weight at 30 mg/kg, ip administered every other day measured at day 26 by electronic caliper method (reference value: 1.894 g); type: functional
[2] = Solubility of compound in water; type: physicochemical; conditions: buffer
[3] = system: A549; experiment: Antitumour activity against human A549 cells xenografted in BALB/c nude mouse assessed as tumour growth inhibition at 30 mg/kg, ip administered every other day measured at day 26 by electronic caliper method relative to control; type: functional; conditions: 624 h, read-out: GI
[4] = Toxicity in BALB/c nude mouse xenografted with human A549 cells assessed as effect on body weight at 30 mg/kg, ip administered every other day measured for 26 days; type: organism-based; conditions: in vivo, 624 h
[5] = system: A549; experiment: Antitumour activity against human A549 cells xenografted in BALB/c nude mouse assessed as tumour volume at 30 mg/kg, ip administered every other day measured at day 26 by electronic caliper method (reference value: 2006.37 mm3); type: functional
[6] = system: HeLa; experiment: Antiproliferative activity against human HeLa cells assessed as cell growth inhibition measured after 48 hrs by MTT assay; type: functional, cell-based
In short: (§1)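 Cancer cell lines exposed to compounds for 48 h; viability read by MTT assay. IC50 reported as mean ± SD from at least three independent experiments.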

[7] = system: HepG2; experiment: Antiproliferative activity against human HepG2 cells assessed as cell growth inhibition measured after 48 hrs by MTT assay; type: functional, cell-based; conditions: HepG2, 48 h; in short: as §1
[8] = system: HCT-116; experiment: Antiproliferative activity against human HCT116 cells assessed as cell growth inhibition measured after 48 hrs by MTT assay; type: functional, cell-based; conditions: HCT-116, 48 h; in short: as §1
[9] = system: A549; experiment: Antiproliferative activity against human A549 cells assessed as cell growth inhibition measured after 48 hrs by MTT assay; type: functional, cell-based; conditions: A549, 48 h; in short: as §1
[10] = system: MDA-MB-231; experiment: Antiproliferative activity against human MDA-MB-231 cells assessed as cell growth inhibition measured after 48 hrs by MTT assay; type: functional, cell-based; conditions: MDA-MB-231, 48 h; in short: as §1
[11] = Metabolic stability in Sprague-Dawley rat liver microsomes assessed as parent compound remaining after 150 mins in presence of NADPH by HPLC-UV-MS analysis; type: ADME, Microsome
In short: (§2)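 Compound incubated with rat liver microsomes in buffer containing an NADPH regenerating system. Percentage of parent remaining was determined at time points up to 180 min, and half-life was derived.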

[12] = Metabolic stability in Sprague-Dawley rat liver microsomes assessed as parent compound remaining after 30 mins in presence of NADPH by HPLC-UV-MS analysis; type: ADME, Microsome; conditions: read-out: Stability; in short: as §2
[13] = Metabolic stability in Sprague-Dawley rat liver microsomes assessed as parent compound remaining after 90 mins in presence of NADPH by HPLC-UV-MS analysis; type: ADME, Microsome; conditions: read-out: Stability; in short: as §2
[14] = Metabolic stability in Sprague-Dawley rat liver microsomes assessed as parent compound remaining after 60 mins in presence of NADPH by HPLC-UV-MS analysis; type: ADME, Microsome; conditions: read-out: Stability; in short: as §2
[15] = Half-life in Sprague-Dawley rat liver microsomes in presence of NADPH by HPLC-UV-MS analysis; type: ADME, Microsome; in short: as §2
[16] = Metabolic stability in Sprague-Dawley rat liver microsomes assessed as parent compound remaining after 120 mins in presence of NADPH by HPLC-UV-MS analysis; type: ADME, Microsome; conditions: read-out: Stability; in short: as §2
[17] = in vitro; conditions: Sprague-Dawley, rat, liver microsomes

Row | SMILES | IC50 [6] [nM] | IC50 [7] [nM] | IC50 [8] [nM] | IC50 [9] [nM] | IC50 [10] [nM] | also measured
1 | COc1cc(C2=NCC(=O)Nc3c2ccc(OC)c3OP(=O)([O-])[O-])cc(SC)c1OC.[Na+].[Na+] | – | – | – | – | – | Activity [1]: 0.373 g; solubility [2]: Soluble; inhibition in vivo at 30 mg/kg [3]: 79.3%; Activity [4]: Non-Toxic; Activity [5]: 369.25 mm3
2 | COc1cc(-c2cc(=O)[nH]c3c(O)c(OC)ccc23)cc([Se]C)c1OC | 51.7 | 22 | 124 | 60.7 | 69 | –
3 | COc1cc(-c2cc(=O)[nH]c3c(O)c(OC)ccc23)cc(SC)c1OC | 35.5 | 51.7 | 28.8 | 61.8 | 70 | –
4 | COc1ccc(/C=C\c2cc(OC)c(OC)c(OC)c2)cc1O [COMBRETASTATIN A4] | – | – | – | – | – | Stability ([11]; microsomes, 2.5 h): Unstable; remaining at 0.5 h [12]: 66.3%; remaining at 1.5 h [13]: 21.6%; remaining at 1 h [14]: 36.4%; half-life [15]: < 1 h; remaining at 2 h [16]: 17.9%
5 | COc1ccc2c(c1O)NC(=O)CN=C2c1cc(OC)c(OC)c(SC)c1 | 16.5 | 14.2 | 10.8 | 18.7 | 24.7 | –
6 | COc1ccc(/C=C\c2cc(OC)c(OC)c(OC)c2)cc1OP(=O)([O-])[O-].[Na+].[Na+] [FOSBRETABULIN DISODIUM] | – | – | – | – | – | Activity [1]: 0.879 g; inhibition in vivo at 30 mg/kg [3]: 52.8%; Activity [5]: 984.86 mm3
7 | COc1ccc2c(c1O)NC(=O)CN=C2c1cc(OC)c(OC)c(OC)c1 | 18.1 | 15.7 | 16.6 | 9.15 | 54.6 | remaining at 2.5 h ([11]; Sprague-Dawley, liver microsomes, read-out: Stability): 55.2%; remaining at 0.5 h [12]: 94.3%; remaining at 1.5 h [13]: 76.2%; remaining at 1 h [14]: 85.5%; remaining at 3 h [17]: 49.9%; half-life [15]: 2.62 h; remaining at 2 h [16]: 65.3%
8 | COc1cc(-c2c(C)c(=O)[nH]c3c(O)c(OC)ccc23)cc(SC)c1OC | 158 | 303 | 229 | 86 | 133 | –
9 | COc1ccc2c(c1O)NC(=O)CN=C2c1cc2c(c(OC)c1)OC(C)(C)C=C2 | 34.7 | 30.5 | 13.9 | 56.2 | 69 | –
10 | COc1cc(C2=NCC(=O)Nc3c2ccc(OC)c3OP(=O)([O-])[O-])cc([Se]C)c1OC.[Na+].[Na+] | – | – | – | – | – | Activity [1]: 0.201 g; solubility [2]: Soluble; inhibition in vivo at 30 mg/kg [3]: 89.3%; Activity [4]: Non-Toxic; Activity [5]: 215.2 mm3
11 | COc1ccc2c(c1O)NC(=O)CN=C2c1cc(OC)c(OC)c(N(C)C)c1 | 54.9 | 52 | 53 | 66.2 | 91 | –
12 | COc1ccc2c(c1O)NC(=O)CN=C2c1ccc(OC)c2c1OC(C)(C)C=C2 | 1870 | 4590 | 207 | 433 | 3710 | –
13 | COc1ccc2c(c1O)NC(=O)C(C)N=C2c1cc(OC)c(OC)c(SC)c1 (centres undefined) | 1070 | 295 | 89 | 93 | 295 | –
14 | COc1cc(C2=NCC(=O)Nc3c2ccc(OC)c3OP(=O)([O-])[O-])cc(OC)c1OC.[Na+].[Na+] | – | – | – | – | – | Activity [1]: 0.415 g; inhibition in vivo at 30 mg/kg [3]: 77.7%; Activity [5]: 408.17 mm3
